Experimental data published in ChEMBL document CHEMBL3407398, “Comparison between loureirin A and cochinchinenin C on the interaction with human serum albumin” (Eur J Med Chem, 2015).

Columns and labels:
Conditions in all cases: isolated protein; call rule not given here
Albumin [1] = target: T1, Albumin (Homo sapiens, UniProt P02768); assay: Binding affinity to human serum albumin assessed as free energy change at 300K by thermodynamic analysis
Albumin [2] = target: T1, Albumin; assay: Binding affinity to human serum albumin assessed as enthalpy change at 300K by thermodynamic analysis; type: ADME
How it was run: (§1)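 Fatty-acid-free HSA, 1.5 × 10^-6 M in 0.1 M Tris-HCl pH 7.4 / 0.1 M NaCl, was titrated with ligand from ethanol stock and equilibrated 5 min per addition. Emission was read 300–450 nm (excitation 280 nm) at 300, 305 and 310 K. Binding constants came from the quenching data across these temperatures, and thermodynamic parameters from their temperature dependence.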

Albumin [3] = target: T1, Albumin; assay: Binding affinity to human serum albumin assessed as free energy change at 305K by thermodynamic analysis
Albumin [4] = target: T1, Albumin; assay: Binding affinity to human serum albumin assessed as binding constant at 300K by Stem-Volmer plot; type: ADME
How it was run: as §1

Albumin [5] = target: T1, Albumin; assay: Binding affinity to human serum albumin assessed as quenching constant at 305K by fluorescence spectroscopy; type: ADME
How it was run: (§2)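 Fatty-acid-free HSA, 1.5 × 10^-6 M in 0.1 M Tris-HCl pH 7.4 with 0.1 M NaCl, titrated with ligand from ethanol stock. Each addition equilibrated 5 min. Emission recorded 300–450 nm with excitation at 280 nm, at 300, 305 and 310 K. Constants taken from the linear low-concentration region of Stern-Volmer F0/F plots.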

Albumin [6] = target: T1, Albumin; assay: Binding affinity to human serum albumin assessed as induction of protein conformational changes by measuring reduction in intensity along with red shift in peak 1 by three-dimensional fluorescence spectroscopy; set-up: scale not given: the % may be the effect or the level left
How it was run: (§3)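 3-D fluorescence of HSA at 1.5 × 10^-6 M, alone and with ligand at a 2:1 ligand/HSA molar ratio, in Tris-HCl pH 7.4 buffer. Excitation scanned 200–480 nm in 10 nm steps, with emission recorded 220–500 nm. Changes in intensity and position of peak 1 were compared.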

Albumin [7] = target: T1, Albumin; assay: Binding affinity to human serum albumin assessed as quenching constant at 300K by fluorescence spectroscopy; type: ADME
How it was run: as §2

Albumin [8] = target: T1, Albumin; assay: Binding affinity to human serum albumin assessed as quenching constant at 310K by fluorescence spectroscopy; type: ADME
How it was run: as §2

Albumin [9] = target: T1, Albumin; assay: Binding affinity to human serum albumin assessed as induction of protein conformational changes by synchronous fluorescence spectroscopy
Albumin [10] = target: T1, Albumin; assay: Binding affinity to human serum albumin assessed as free energy change at 310K by thermodynamic analysis
Albumin [11] = target: T1, Albumin; assay: Binding affinity to human serum albumin assessed as Stem-Volmer quenching constant at 305K by fluorescence spectroscopy; type: ADME
How it was run: as §2

Albumin [12] = target: T1, Albumin; assay: Binding affinity to human serum albumin assessed as binding constant at 305K by Stem-Volmer plot; type: ADME
How it was run: as §1

Albumin [13] = target: T1, Albumin; assay: Binding affinity to human serum albumin assessed as Stem-Volmer quenching constant at 310K by fluorescence spectroscopy; type: ADME
How it was run: as §2

Albumin [14] = target: T1, Albumin; assay: Binding affinity to human serum albumin assessed as binding constant at 310K by Stem-Volmer plot; type: ADME
How it was run: as §1

Albumin [15] = target: T1, Albumin; assay: Binding affinity to human serum albumin assessed as Stem-Volmer quenching constant at 300K by fluorescence spectroscopy; type: ADME
How it was run: as §2

Albumin [16] = target: T1, Albumin; assay: Binding affinity to human serum albumin by UV-vis spectrophotometry; type: ADME
How it was run: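 UV-vis absorption titration at room temperature in a 10 mm quartz cuvette. HSA was held at 1.5 × 10^-6 M while ligand was varied 0–18 × 10^-6 M, and absorbance change at 280 nm was followed. Spectra of ligand alone at 1.5 × 10^-6 M were also recorded.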

Albumin [17] = target: T1, Albumin; assay: Binding affinity to human serum albumin assessed as induction of protein conformational changes by measuring reduction in intensity along with blue shift in peak 1 by three-dimensional fluorescence spectroscopy; set-up: scale not given: the % may be the effect or the level left
How it was run: as §3

T1 sequence (P02768 whole entry): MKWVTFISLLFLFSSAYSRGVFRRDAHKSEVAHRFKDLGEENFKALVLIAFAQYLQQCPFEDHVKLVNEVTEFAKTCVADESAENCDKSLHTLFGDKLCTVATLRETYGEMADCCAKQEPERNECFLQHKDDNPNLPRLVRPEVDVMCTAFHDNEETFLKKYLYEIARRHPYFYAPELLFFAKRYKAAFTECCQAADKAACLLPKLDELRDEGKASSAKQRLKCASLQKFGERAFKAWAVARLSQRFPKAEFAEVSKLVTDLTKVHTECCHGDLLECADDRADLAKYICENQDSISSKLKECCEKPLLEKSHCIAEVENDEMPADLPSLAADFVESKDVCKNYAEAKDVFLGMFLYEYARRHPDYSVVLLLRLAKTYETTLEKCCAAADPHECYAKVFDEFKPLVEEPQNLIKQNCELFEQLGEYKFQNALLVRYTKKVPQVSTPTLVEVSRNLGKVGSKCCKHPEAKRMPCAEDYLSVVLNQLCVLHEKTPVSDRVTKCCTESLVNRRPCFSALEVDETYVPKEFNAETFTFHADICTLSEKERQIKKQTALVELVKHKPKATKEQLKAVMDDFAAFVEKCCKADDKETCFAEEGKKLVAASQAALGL

SMILES	deltaG (Albumin [1]) [kcal/mol]	deltaH (Albumin [2]) [kcal/mol]	deltaG (Albumin [3]) [kcal/mol]	K (Albumin [4]) [×10⁴ /M]	Kq (Albumin [5]) [×10¹² /M/s]	Activity (Albumin [6]) [%]	Kq (Albumin [7]) [×10¹² /M/s]	Kq (Albumin [8]) [×10¹² /M/s]	Activity (Albumin [9])	deltaG (Albumin [10]) [kcal/mol]	KSV (Albumin [11]) [×10⁴ /M]	K (Albumin [12]) [×10⁴ /M]	KSV (Albumin [13]) [×10⁴ /M]	K (Albumin [14]) [×10⁴ /M]	KSV (Albumin [15]) [×10⁴ /M]	Activity (Albumin [16])	Activity (Albumin [17]) [%]
COc1ccc(CCC(=O)c2ccc(O)cc2)c(OC)c1	-6.998	-7.643	-6.986	12.91	7.98	28	9.85	6.24	Active	-6.977	7.98	9.51	6.24	8.56	9.85	Active	–
COc1ccc(C(CCc2ccc(O)cc2OC)c2cc(CCC(=O)c3ccc(O)cc3)c(OC)cc2O)cc1 (configuration not stated) [COCHINCHINENIN C]	-7.431	-13.37	-7.33	25.32	14.95	–	17.69	12.15	Active	-7.232	14.95	18.62	12.15	12.32	17.69	Active	14
